Screening results from PubChem.
In the library only some 4.6% were active in any assay of this set; here they are far more common.
TAAR1 antagonist = human TAAR1 antagonism | inhibition, % at 3 µM | CHO RD-HGA16 TAAR1, Fluo-8 calcium fluorescence, antagonist | AID 624466 | actives 1.5% (n = 360,000) | Q96RJ0;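 active = inhibition above a per-plate cutoff, the mean inhibition of test compounds on that plate plus 3 SD, cut at about 49% in these data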;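 also: 0% = DMSO plus EC80 beta-PEA response and 100% = DMSO alone without agonist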
Target sequence (Q96RJ0 whole entry, looked up): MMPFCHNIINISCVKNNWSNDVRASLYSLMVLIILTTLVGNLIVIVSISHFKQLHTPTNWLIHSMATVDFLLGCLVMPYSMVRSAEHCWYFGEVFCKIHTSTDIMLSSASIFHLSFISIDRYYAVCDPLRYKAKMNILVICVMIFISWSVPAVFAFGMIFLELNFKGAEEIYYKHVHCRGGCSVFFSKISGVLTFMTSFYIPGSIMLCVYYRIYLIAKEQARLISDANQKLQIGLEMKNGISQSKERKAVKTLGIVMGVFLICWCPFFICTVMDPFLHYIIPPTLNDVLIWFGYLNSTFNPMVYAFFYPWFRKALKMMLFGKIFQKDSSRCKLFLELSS
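Test system: hTAAR1-expressing CHO RD-HGA16 cells, Gα16-coupled; Probe or stimulus: EC80 β-phenethylamine stimulus; Compound dosing: single nominal final test compound concentration of 3 µM; Timing: 140 s kinetic read after compound, 140 s after agonist; Signal: Fluo-8 calcium-sensitive fluorescence; Measure: % inhibition of agonist calcium response; Controls: DMSO and EC80 PEA controls.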
OX1R antag-1 = OX1R (human) antagonism; OX1R-expressing cells, FRET antagonist read-out; AID 485270; O43613; actives 1.8% (n = 330,000); inhibition, % at 6.6 µM; in the data active = inhibition mostly above about 38%, no sharp cut-off; inactive = mostly below about 40%;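 also: 0% = agonist challenge alone and 100% = reference antagonist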
CHO parental Ca = signal in parental CHO cells, OX1R antagonist counter-screen; inhibition, % at 5.6 µM; AID 463079; parental CHO-K1, ATP-induced calcium, Fluo-8 fluorescence; actives 0.63% (n = 330,000);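 active = inhibition above that plate's mean sample inhibition plus 3 SD, cut at about 26% in these data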;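 also: 0% = ATP-challenged DMSO wells and 100% = DMSO wells without ATP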
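Assay system: parental CHO cells; Read-out basis: percent inhibition of ATP-evoked calcium rise, normalized to controls; Benchmarks: ATP and no-ATP DMSO wells; Compound dosing: single nominal dose of 5.6 µM per compound; Signal: Fluo-8 calcium dye fluorescence; Also added: ATP as calcium-mobilizing challenge; Repeats: singlicate.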
OX1R antag-2 = human HCRTR1 antagonism | CHO/OX1R cells, Fluo-8 calcium fluorescence, orexin A | AID 434989 | inhibition, % at 5 µM | actives 0.43% (n = 330,000) | O43613;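 active = inhibition above its plate's threshold, mean inhibition of all tested compounds on the plate plus 3 SD, cut at about 37% in these data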;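 also: 0% = orexin A challenge wells and 100% = SB-334867-A antagonist wells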
GPR7 antag = antagonists of human GPR7 (neuropeptides B/W receptor 1); GPR7-expressing cells, fluorescence antagonist assay; actives 1.1% (n = 290,000); inhibition, % at 4.4 µM; P48145; in the data active = inhibition above about 16%, passing the limit was not always enough;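 also: cells stimulated with the agonist NPW; 0% = agonist with vehicle and 100% = vehicle without agonist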
Target sequence (P48145 whole entry, looked up): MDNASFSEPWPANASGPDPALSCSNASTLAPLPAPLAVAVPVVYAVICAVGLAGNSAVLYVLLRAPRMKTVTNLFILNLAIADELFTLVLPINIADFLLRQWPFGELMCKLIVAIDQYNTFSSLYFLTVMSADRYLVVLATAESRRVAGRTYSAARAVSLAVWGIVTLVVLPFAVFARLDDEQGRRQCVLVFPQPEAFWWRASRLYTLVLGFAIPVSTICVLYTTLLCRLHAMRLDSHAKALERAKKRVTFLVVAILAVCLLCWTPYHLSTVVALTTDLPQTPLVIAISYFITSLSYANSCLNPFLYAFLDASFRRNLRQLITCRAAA
TAAR1 ag = agonists of human TAAR1. Q96RJ0. CHO RD-HGA16 TAAR1, Fluo-8 calcium fluorescence; vehicle wells 0%, saturating PEA agonist 100%. activation, % at 3 µM. actives 0.99% (n = 360,000). AID 624467;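 active = activation above the mean activation of all test compounds in the run plus 3 SD, cut at about 38% in these data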
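Repeats: no replicates (n 1) | Material: CHO-derived RD-HGA16 cells with stable Gα16 and human TAAR1 | Technique: Kinetic Fluo-8 calcium fluorescence | Schedule: 17-24 h seeding, 75 min 37 °C dye, 30 min RT | Evaluation: % activation from peak over basal fluorescence ratio, DMSO-to-PEA scaled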
Numbers without * were called inactive; nt = not tested or not shown.

SMILES	TAAR1 antagonist	OX1R antag-1	CHO parental Ca	OX1R antag-2	GPR7 antag	TAAR1 ag
COc1ccc(C(=O)OCC2CC(c3ccccc3)=NO2)cc1OC (stereo unspecified)	-8	3	-5	-24	-19	2
Cc1cc(C)nc(SCC(=O)Nc2ccnc3ccccc23)n1	11	44	36*	35	-4	5
CCOc1ccc(NC(=O)COc2ccc(C(=O)NCc3cccnc3)cc2OC)cc1	-10	11	-15	-29	nt	5
CN(CC(=O)NCCc1ccc(S(N)(=O)=O)cc1)S(=O)(=O)c1cccc2nsnc12	-13	59*	9	-19	18	5
COc1ccc(NC(=O)C2(C)CCN2Cc2ccc(OC)c3ccccc23)cc1OC (stereo unspecified)	-6	nt	nt	nt	nt	3
C=CCC[C@H](Cc1ccc(F)cc1)C(=O)O[C@H](CNC(=O)[C@@H](CC=C)CC(=O)N(CCO)Cc1ccccc1)c1ccccc1	56*	10	-7	21	nt	8
COc1ccccc1N1CCN(C(=O)CN(C)S(=O)(=O)c2ccc(C)cc2)CC1	-7	nt	nt	nt	nt	0
CC(C)(C)c1ccc(-c2cc(-c3ccccc3O)[nH]n2)cc1	-17	17	2	-19	-4	7
CN1C(=O)C2(Nc3ccccc3-c3nc4ccccc4n32)c2ccccc21 (stereo unspecified)	-7	18	-8	-11	3	4
COc1ccc(C(=O)N2CCCCC2c2cc(C(=O)NCc3ccccc3)no2)cc1 (stereo unspecified)	-1	nt	nt	nt	nt	5
CCOc1cccc(NC(=O)/C(C#N)=C\c2cn(CC(=O)O)c3ccccc23)c1	-5	55*	-9	0	0	-1
O=C(CCCCCn1nnc2ccccc2c1=O)Nc1ccccc1F	8	23	-15	-17	2	0
O=C(CC1Oc2ccccc2NC1=O)NCCc1ccccc1 (stereo unspecified)	16	10	-2	-15	-14	66*
COc1ccc(S(=O)(=O)N2CCCOC2CNC(=O)C(=O)NCc2ccccc2C)cc1 (stereo unspecified)	-16	nt	nt	nt	nt	2
Cc1ccc(C(=O)c2cnc3ccccc3c2-c2ccccc2)cc1	37	26	-19	-2	9	11
COc1ccc(NC(=O)c2cc(-c3ccco3)on2)cc1	-26	15	64*	5	7	2
CC(C)CC1Nc2ncnc(N3CCN(c4ccccc4)CC3)c2N(Cc2ccccc2)C1=O (stereo unspecified)	-29	13	-30	-43	nt	0
CC(=O)Nc1ccc(Sc2ncccc2C(=O)Nc2cc(Cl)cc(Cl)c2)cn1	33	20	-9	-19	-4	32
COc1ccc2cc(C(=O)C3CCCN(Cc4cnc(N5CCOCC5)s4)C3)ccc2c1 (stereo unspecified)	7	34	-12	-22	-3	40*
CCOC(=O)C1=C(C(=O)OCC)C2N(Cc3ccc(C#N)cc3)c3ccccc3[C@@]23C[C@@H](C(=O)OC)N(S(=O)(=O)c2ccc(C#N)cc2)C3=N1 (stereo partly specified)	-24	nt	nt	nt	nt	1
C[C@@H]1ON(C)[C@H]2C[C@H]3c4[nH]c5c(-c6ccccc6)cccc5c4CCN3C(=O)[C@@H]12	28	nt	nt	nt	nt	7
COC(=O)c1ccccc1NC(=O)c1ccc2c(c1)OCCCO2	3	59*	-16	-5	-13	-3
COc1cc(/C=N/NC(=S)NC(C)C)ccc1OCC(=O)Nc1c(C)cc(C)cc1C	50*	7	-3	-19	-8	7
COc1ccc2cc(CCNS(=O)(=O)c3c(C)cc(C)cc3C)c(=O)[nH]c2c1	-18	76*	-9	11	7	0
Cc1ccc(O)c(-c2cc(-c3cccc(Br)c3)n[nH]2)c1	6	12	54*	24	-15	-1
SMILES	TAAR1 antagonist	OX1R antag-1	CHO parental Ca	OX1R antag-2	GPR7 antag	TAAR1 ag
COc1cc2[nH]c(=O)c(C(=O)NCc3ccc(C)cc3)c(O)c2cc1OC	-7	nt	nt	nt	nt	1
CC(C)c1ccc(CN2CC(C(=O)Nc3ccccc3)CC2=O)cc1 (stereo unspecified)	6	4	-6	6	17*	3
O=C(c1ccccc1)C1CCN(C(=O)c2cccs2)CC1	-22	11	-4	-6	14	3
C[C@@H]1CN([C@@H](C)CO)C(=O)CCCn2cc(nn2)CO[C@H]1CN(C)C(=O)Nc1cccc(C(F)(F)F)c1	-1	nt	nt	nt	nt	7
CCCCCn1cc(CCC(=O)Nc2ccc(N(C)c3ccccn3)cc2)c2ccccc21	-1	nt	nt	nt	nt	-1
COc1ccc(CCN2CC(C#N)=C3c4cc(OC)c(OC)cc4CCN3C2)cc1OC	9	10	-19	-38	-10	4
c1ccc2c(c1)CCN(c1ncnc3nc[nH]c13)C2	-8	19	-5	-7	-4	1
Cc1ccc(-c2csc(N3CCC(NS(=O)(=O)c4ccc5c(c4)OCCO5)CC3)n2)cc1	27	36	55*	51*	0	6
CC1N=C(SCC(=O)c2ccc(F)cc2)N2C(C)N=C(SCC(=O)c3ccc(F)cc3)N12 (stereo unspecified)	0	nt	nt	nt	nt	-1
CCOc1ccc(S(=O)(=O)N2CCc3ccccc3C2)cc1	20	11	18	-6	20*	0
O=[N+]([O-])c1ccc(S(=O)(=O)c2ccccc2)nc1	18	59*	25	20	32	1
Clc1ccc(CONc2ncnc3nonc23)c(Cl)c1	23	18	11	-1	-9	17
Cc1oc(-c2cccs2)nc1CNC[C@H]1O[C@@H](n2cnc(C(N)=O)n2)[C@H](O)[C@@H]1O	-1	nt	nt	nt	nt	0
Cc1cc(C(=O)N2CCC2(C)C(=O)NCc2cccc3ccccc23)nn1C (stereo unspecified)	-19	nt	nt	nt	nt	0
CC(=O)c1ccc(NC(=O)Nc2ccc(Cl)cc2)cc1	0	27	-6	33	18	42*
COc1ccc(NC(=O)CS(=O)CC(=O)NCC2OCCc3ccccc32)cc1 (stereo unspecified)	-14	27	-9	-15	-5	10
COc1ccc(NC(=O)c2cc(Br)ccc2Cl)c([N+](=O)[O-])c1	10	35	31*	14	-7	0
O=C1c2cc([N+](=O)[O-])ccc2-c2ncccc21	-11	67*	3	-15	-10	0
CCOC(=O)C1=CCCN(S(=O)(=O)c2ccc(C)cc2)C1	-25	nt	nt	nt	nt	1
CCCCc1c(-c2cccc(Br)c2)ncn1CCc1ccccc1OC	43	nt	nt	nt	nt	43*
